Experiments:
[1] = biological target: T1, Intercellular adhesion molecule (ICAM-1), Integrin alpha-L/beta-2 (Homo sapiens, UniProt P05107+P20701); assay: Dissociation constant for human Lymphocyte function associated antigen 1 in LFA-1/ICAM-1 binding assay; format: protein-complex assay
[2] = biological target: T1, Intercellular adhesion molecule (ICAM-1), Integrin alpha-L/beta-2; assay: Dissociation constant against human Lymphocyte function associated antigen1 in LFA-1/ICAM-1 binding assay; format: protein-complex assay
[3] = biological target: T1, Intercellular adhesion molecule (ICAM-1), Integrin alpha-L/beta-2; assay: Dissociation constant for human Lymphocyte function associated antigen1 in LFA-1/ICAM-1 binding assay
[4] = Concentration of compound required for 50% inhibition of aggregation of JY cell lines; format: functional, cell-based; settings: Homo sapiens
Cell line [5] = assay: cells; format: functional, cell-based; settings: Homo sapiens, Blood
Mus musculus = organism: Mus musculus; assay: tissue or blood; format: functional, organism-based
[6] = Concentration required for inhibition of aggregation of JY cell line; format: functional, cell-based; settings: Homo sapiens
Cell line [7] = assay: Concentration required for irreversible binding to human liver microsomes; format: functional
[8] = Maximum plasma concentration present after 4 hours of administration of compound of at 30 mg/kg; format: ADME, organism-based, Homo sapiens; parameters: dose 30 mg/kg; settings: read-out: Concentration
[9] = Maximum plasma concentration present after 4 hours of administration of compound of at 100 mg/kg; format: ADME, organism-based, Homo sapiens; parameters: dose 100 mg/kg; settings: read-out: Concentration
Procedure, shortened: (§1)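 Mice in the SEB-induced IL-2 production experiment were dosed orally at 30 or 100 mg/kg. Plasma drug concentration was measured 4 h after dosing and reported in ng/mL.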

[10] = biological target: T1, Intercellular adhesion molecule (ICAM-1), Integrin alpha-L/beta-2; assay: Dissociation constant for human Lymphocyte function-associated antigen-1 in LFA-1/ICAM-1 binding assay; format: protein-complex assay
[11] = Maximum plasma concentration present after 4 hours of administration of compound at 30 mg/kg; format: ADME, organism-based, Homo sapiens; parameters: dose 30 mg/kg; settings: read-out: Concentration
[12] = Maximum plasma concentration present after 4 hours of administration of compound of concentration 100 mg/kg; format: ADME, organism-based, Homo sapiens; parameters: dose 100 mg/kg; settings: read-out: Concentration; procedure, shortened: as §1
[13] = Concentration required to inhibit aggregation of JY cells; format: functional, cell-based; settings: Homo sapiens

T1 sequence (P20701 whole entry): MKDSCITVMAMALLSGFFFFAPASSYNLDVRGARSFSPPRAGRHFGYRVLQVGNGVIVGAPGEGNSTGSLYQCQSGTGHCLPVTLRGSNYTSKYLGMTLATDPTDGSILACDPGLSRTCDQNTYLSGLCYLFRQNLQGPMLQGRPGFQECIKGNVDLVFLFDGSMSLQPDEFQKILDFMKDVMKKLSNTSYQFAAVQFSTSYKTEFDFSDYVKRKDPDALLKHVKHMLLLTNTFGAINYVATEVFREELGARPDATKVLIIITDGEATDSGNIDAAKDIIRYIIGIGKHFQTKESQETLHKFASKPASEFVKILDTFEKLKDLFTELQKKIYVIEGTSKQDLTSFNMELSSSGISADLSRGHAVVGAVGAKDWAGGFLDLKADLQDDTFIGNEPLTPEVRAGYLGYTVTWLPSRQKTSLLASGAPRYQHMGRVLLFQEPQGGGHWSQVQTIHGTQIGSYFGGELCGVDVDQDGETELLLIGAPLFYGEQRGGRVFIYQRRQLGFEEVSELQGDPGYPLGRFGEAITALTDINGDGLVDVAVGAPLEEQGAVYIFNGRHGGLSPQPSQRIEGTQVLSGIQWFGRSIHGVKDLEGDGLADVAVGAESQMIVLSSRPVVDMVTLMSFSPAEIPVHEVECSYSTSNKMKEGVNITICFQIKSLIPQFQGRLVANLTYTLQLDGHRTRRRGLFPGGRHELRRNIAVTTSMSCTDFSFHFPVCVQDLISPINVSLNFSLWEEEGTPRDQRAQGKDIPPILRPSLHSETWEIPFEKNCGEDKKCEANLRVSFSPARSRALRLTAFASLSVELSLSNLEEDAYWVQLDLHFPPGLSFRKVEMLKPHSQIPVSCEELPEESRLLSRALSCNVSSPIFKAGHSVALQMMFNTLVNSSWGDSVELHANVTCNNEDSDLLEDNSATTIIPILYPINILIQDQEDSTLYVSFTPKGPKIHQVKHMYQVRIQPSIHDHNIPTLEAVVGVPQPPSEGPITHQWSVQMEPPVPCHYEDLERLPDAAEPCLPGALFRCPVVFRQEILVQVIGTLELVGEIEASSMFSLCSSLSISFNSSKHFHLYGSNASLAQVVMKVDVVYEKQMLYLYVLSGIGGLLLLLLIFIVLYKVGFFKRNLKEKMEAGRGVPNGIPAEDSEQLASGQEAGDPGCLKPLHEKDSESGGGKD
T1 sequence (P05362 whole entry, further chain): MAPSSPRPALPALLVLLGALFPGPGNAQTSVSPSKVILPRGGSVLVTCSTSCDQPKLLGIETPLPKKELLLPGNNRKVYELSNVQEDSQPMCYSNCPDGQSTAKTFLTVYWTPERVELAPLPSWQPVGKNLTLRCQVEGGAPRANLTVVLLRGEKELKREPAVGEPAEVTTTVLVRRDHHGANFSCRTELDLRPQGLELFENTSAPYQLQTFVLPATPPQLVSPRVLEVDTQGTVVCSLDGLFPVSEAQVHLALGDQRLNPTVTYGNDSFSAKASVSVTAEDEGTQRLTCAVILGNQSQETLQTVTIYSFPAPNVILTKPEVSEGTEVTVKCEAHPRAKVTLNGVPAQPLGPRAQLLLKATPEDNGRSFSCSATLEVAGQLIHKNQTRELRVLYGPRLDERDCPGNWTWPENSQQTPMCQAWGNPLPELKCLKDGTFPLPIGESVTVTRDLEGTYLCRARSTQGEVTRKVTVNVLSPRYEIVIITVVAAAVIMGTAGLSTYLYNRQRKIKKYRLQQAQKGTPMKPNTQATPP
T1 sequence (P05107 whole entry): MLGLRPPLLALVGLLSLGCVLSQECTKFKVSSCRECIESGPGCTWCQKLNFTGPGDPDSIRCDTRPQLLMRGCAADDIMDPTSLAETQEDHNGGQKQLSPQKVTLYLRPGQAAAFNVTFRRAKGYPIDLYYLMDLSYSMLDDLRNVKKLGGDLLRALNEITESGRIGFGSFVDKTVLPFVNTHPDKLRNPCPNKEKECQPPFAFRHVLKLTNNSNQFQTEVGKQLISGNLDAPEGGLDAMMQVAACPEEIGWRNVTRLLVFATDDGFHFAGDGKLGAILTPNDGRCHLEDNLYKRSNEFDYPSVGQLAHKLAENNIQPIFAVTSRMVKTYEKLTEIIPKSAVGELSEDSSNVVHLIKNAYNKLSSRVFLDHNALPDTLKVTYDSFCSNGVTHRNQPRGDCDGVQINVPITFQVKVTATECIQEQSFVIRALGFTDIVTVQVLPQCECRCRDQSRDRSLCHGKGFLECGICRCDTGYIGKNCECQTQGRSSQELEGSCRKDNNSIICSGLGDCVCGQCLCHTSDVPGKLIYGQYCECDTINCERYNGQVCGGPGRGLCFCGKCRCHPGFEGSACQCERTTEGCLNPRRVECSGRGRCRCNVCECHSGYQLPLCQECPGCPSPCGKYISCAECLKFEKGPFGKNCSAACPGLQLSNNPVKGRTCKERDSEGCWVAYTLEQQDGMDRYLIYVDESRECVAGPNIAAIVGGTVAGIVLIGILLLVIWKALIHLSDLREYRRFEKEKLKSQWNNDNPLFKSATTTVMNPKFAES

COCCCS(=O)(=O)c1cnc2n1[C@](C)(Cc1ccc(Br)cc1)C(=O)N2c1cc(Cl)cc(Cl)c1
Kd [1]: 0.02 µM

CC1(Cc2ccc(Br)cc2)C(=O)N(c2cc(Cl)cc(Cl)c2)c2nc(I)cn21 (centres undefined)
Kd [1]: > 20 µM

CC1(Cc2ccc(Br)cc2)C(=O)N(c2cc(Cl)cc(Cl)c2)c2nnnn21 (centres undefined)
Kd [1]: 0.11 µM

CC1(Cc2ccc(Br)cc2)C(=O)N(c2cc(Cl)cc(Cl)c2)c2ncc(I)n21 (centres undefined)
Kd [1]: 0.41 µM

CC1(Cc2ccc(Br)cc2)C(=O)N(c2cc(Cl)cc(Cl)c2)c2nc(Br)cn21 (centres undefined)
Kd [1]: 0.63 µM

C[C@@]1(Cc2ccc(Br)cc2)C(=O)N(c2cc(Cl)cc(Cl)c2)c2ncc(S(=O)(=O)CCCO)n21
Kd [2]: 0.1 µM
Kd [1]: 0.01 µM
Kd [3]: 0.01 µM
IC50 [4]: 0.09 µM
IC50 (Cell line [5]): 10.4 µM

C[C@@]1(Cc2ccc(Br)cc2)C(=O)N(c2cc(Cl)cc(Cl)c2)c2ncc(S(=O)(=O)CCCCO)n21
Kd [1]: 0.01 µM

CC1(Cc2ccc(Br)cc2)C(=O)N(c2cc(Cl)cc(Cl)c2)c2ncc(C#N)n21 (centres undefined)
Kd [1]: 0.19 µM

Cc1cnc2n1C(C)(Cc1ccc(Br)cc1)C(=O)N2c1cc(Cl)cc(Cl)c1 (centres undefined)
Kd [1]: 0.34 µM

CC(=O)NCCCS(=O)(=O)c1cnc2n1[C@](C)(Cc1ccc(Br)cc1)C(=O)N2c1cc(Cl)cc(Cl)c1
Kd [2]: 0.07 µM
Kd [1]: 0.03 µM
IC50 [4]: 0.35 µM
IC50 (Cell line [5]): 9.5 µM
IC50 (Mus musculus): 9.5 µM

CC1(Cc2ccc(Br)cc2)C(=O)N(c2cc(Cl)cc(Cl)c2)c2nncn21 (centres undefined)
Kd [1]: 0.04 µM

CC1(Cc2ccc(Br)cc2)C(=O)N(c2cc(Cl)cc(Cl)c2)c2ncc(S(C)(=O)=O)n21 (centres undefined)
Kd [1]: 0.07 µM

C[C@@]1(Cc2ccc(Br)cc2)C(=O)N(c2cc(Cl)cc(Cl)c2)c2ncc(S(=O)(=O)CCO)n21
Kd [1]: 0.04 µM

C[C@@]1(Cc2ccc(Br)cc2)C(=O)N(c2cc(Cl)cc(Cl)c2)c2nccn21
Kd [1]: 0.01 µM
IC50 [6]: 1.2 µM
Activity (Cell line [7]): 114 pM/min/ml
Cmax [8]: 25 ng/mL
Cmax [9]: 155 ng/mL

CC1(Cc2ccc(Br)cc2)C(=O)N(c2cc(Cl)cc(Cl)c2)c2nc(S(C)(=O)=O)cn21 (centres undefined)
Kd [1]: 0.92 µM

C[C@@]1(Cc2ccc(Br)cc2)C(=O)N(c2cc(Cl)cc(Cl)c2)c2ncc(S(=O)(=O)N3CCOCC3)n21
Kd [1]: 0.02 µM

C[C@@]1(Cc2ccc(Br)cc2)C(=O)N(c2cc(Cl)cc(Cl)c2)c2ncc(S(=O)(=O)CCCN)n21
Kd [1]: 0.17 µM

C[C@@]1(Cc2ccc(Br)cc2)C(=O)N(c2cc(Cl)cc(Cl)c2)c2ncc(S(=O)(=O)N3CCNCC3)n21
Kd [2]: 0.4 µM
Kd [1]: 0.05 µM
IC50 [4]: 0.38 µM
IC50 (Cell line [5]): 27.8 µM
IC50 (Mus musculus): 27.8 µM

CC(=O)OCCCCS(=O)(=O)c1cnc2n1[C@](C)(Cc1ccc(Br)cc1)C(=O)N2c1cc(Cl)cc(Cl)c1
Kd [1]: 0.03 µM

C[C@@]1(Cc2ccc(Br)cc2)C(=O)N(c2cc(Cl)cc(Cl)c2)c2ncc(S(=O)(=O)N3CCC(O)CC3)n21
Kd [2]: 0.04 µM
Kd [1]: 0.008 µM
Kd [10]: 0.009 µM
IC50 [4]: 0.03 µM
IC50 (Cell line [5]): 4.6 µM
IC50 (Mus musculus): 4.6 µM

CNCCCS(=O)(=O)c1cnc2n1[C@](C)(Cc1ccc(Br)cc1)C(=O)N2c1cc(Cl)cc(Cl)c1
Kd [1]: 0.15 µM

CC(=O)OCCCS(=O)(=O)c1cnc2n1[C@](C)(Cc1ccc(Br)cc1)C(=O)N2c1cc(Cl)cc(Cl)c1
Kd [2]: 0.04 µM
Kd [1]: 0.01 µM
IC50 [4]: 0.37 µM
IC50 (Cell line [5]): 7 µM

C[C@]1(Cc2ccc(Br)cc2)C(=O)N(c2cc(Cl)cc(Cl)c2)c2nccn21
Kd [1]: > 7 µM

C[C@@]1(Cc2ccc(Br)cc2)C(=O)N(c2cc(Cl)cc(Cl)c2)c2ncc(S(=O)(=O)N3CCCCC3)n21
Kd [1]: 0.05 µM

COc1cnc2n1C(C)(Cc1ccc(Br)cc1)C(=O)N2c1cc(Cl)cc(Cl)c1 (centres undefined)
Kd [1]: 0.36 µM

CC1(Cc2ccc(Br)cc2)C(=O)N(c2cc(Cl)cc(Cl)c2)c2ncc(Br)n21 (centres undefined)
Kd [1]: 0.18 µM

CC1(Cc2ccc(Br)cc2)C(=O)N(c2cc(Cl)cc(Cl)c2)c2nc(C#N)cn21 (centres undefined)
Kd [1]: 0.28 µM

C[C@@]1(Cc2ccc(Br)cc2)C(=O)N(c2cc(Cl)cc(Cl)c2)c2ncc(S(C)(=O)=O)n21
Kd [1]: 0.05 µM
IC50 [6]: 0.26 µM
Cmax [11]: 2800 ng/mL
Cmax [12]: 14400 ng/mL

CN1C(=O)N(c2cc(Cl)cc(Cl)c2)C(=O)[C@@]1(C)Cc1ccc(Br)cc1
IC50 [13]: 0.24 µM
Activity (Cell line [7]): 141 pM/min/mg

C[C@@]1(Cc2ccc(Br)cc2)C(=O)N(c2cc(Cl)cc(Cl)c2)c2ncc(S(=O)(=O)N3CCCC(O)C3)n21 (some centres undefined)
Kd [1]: 0.07 µM

C[C@@]1(Cc2ccc(Br)cc2)C(=O)N(c2cc(Cl)cc(Cl)c2)c2ncc(S(=O)(=O)N3CCC(=O)CC3)n21
Kd [2]: 0.3 µM
Kd [1]: 0.01 µM
IC50 [4]: 0.25 µM
IC50 (Cell line [5]): 5.5 µM
IC50 (Mus musculus): 5.5 µM

CC1(Cc2ccc(Br)cc2)C(=O)N(c2cc(Cl)cc(Cl)c2)c2nccn21 (racemic)
Kd [1]: 0.38 µM

From ChEMBL document CHEMBL1138790, “Second-generation lymphocyte function-associated antigen-1 inhibitors: 1H-imidazo[1,2-alpha]imidazol-2-one derivatives” (J Med Chem, 2004)
